# Calls of active or inactive are those of the source. The calls are words filed in the database; no cut-off is given here.
# Tests used:
# [1] = molecular target: T1, Glycogen synthase kinase-3 beta (Homo sapiens, UniProt P49841); assay: Inhibition of human recombinant GSK3-beta
# Method in brief: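 10× kinase buffer stock was 200 mM Tris-HCl pH 7.4, 100 mM MgCl2, 5 mM DTT; ATP added from a 100 μM stock. Incubated 30 °C for 45 min. Tau pS396 read by immunoassay at A450. DMSO and no-ATP controls were run. IC50 taken from activity curves.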
# Target sequence in this assay (P49841 whole entry): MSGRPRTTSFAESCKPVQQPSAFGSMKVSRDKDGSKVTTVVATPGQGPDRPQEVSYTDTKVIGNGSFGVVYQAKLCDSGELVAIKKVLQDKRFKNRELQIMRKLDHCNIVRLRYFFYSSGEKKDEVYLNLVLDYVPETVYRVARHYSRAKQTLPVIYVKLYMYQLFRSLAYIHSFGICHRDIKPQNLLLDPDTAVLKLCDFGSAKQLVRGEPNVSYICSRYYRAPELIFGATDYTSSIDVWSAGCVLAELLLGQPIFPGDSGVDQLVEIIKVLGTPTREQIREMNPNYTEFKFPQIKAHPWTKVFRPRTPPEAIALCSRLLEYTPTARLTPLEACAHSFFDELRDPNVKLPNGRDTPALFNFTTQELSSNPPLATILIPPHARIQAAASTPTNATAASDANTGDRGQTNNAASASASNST
# [2] = molecular target: T1, Glycogen synthase kinase-3 beta; assay: Inhibition of human recombinant GSK3-beta at 1 uM by ATP competitive assay
# Method in brief: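 Recombinant human GSK3β (60 ng) with tau-441 (400 ng) in 10× buffer stock (200 mM Tris-HCl pH 7.4, 100 mM MgCl2, 5 mM DTT). Inhibitor at 1 μM final, ATP varied, 20 μL, 30 °C for 45 min. Tau pS396 measured by immunoassay at A450. Activity (% of control) versus [ATP] fitted to a simple competitive-inhibition equation to give apparent Ki.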
# Target sequence in this assay (P49841 whole entry): as above
# [3] = Toxicity in Zebrafish embryos assessed as induction of eyeless phenotype during gastrulation at 25 uM after 3 days; assay type: tissue-based, Danio rerio, Embryo; conditions: in vivo, 72 h
# Method in brief: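 FLK-1:EGFP transgenic zebrafish embryos, six per well in 200 μL Holtfreter's buffer. Compound added at dome stage and embryos kept in compound solution up to 7 days. Heads examined at 1 and 3 dpf for eye phenotype. LiCl comparison: 0.3 M for 10 min, then buffer.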
# [4] = molecular target: Cyclin-dependent kinase 2/cyclin A (Homo sapiens, UniProt P24941); assay: Inhibition of human CDK2/Cyclin A by ELISA; assay type: protein-complex assay
# [5] = molecular target: Cyclin-dependent kinase 4/cyclin D1 (Homo sapiens, UniProt P11802); assay: Inhibition of human CDK4/cyclin D1 by ELISA; assay type: protein-complex assay
# Sequence of Cyclin-dependent kinase 4/cyclin D1 (P11802 whole entry): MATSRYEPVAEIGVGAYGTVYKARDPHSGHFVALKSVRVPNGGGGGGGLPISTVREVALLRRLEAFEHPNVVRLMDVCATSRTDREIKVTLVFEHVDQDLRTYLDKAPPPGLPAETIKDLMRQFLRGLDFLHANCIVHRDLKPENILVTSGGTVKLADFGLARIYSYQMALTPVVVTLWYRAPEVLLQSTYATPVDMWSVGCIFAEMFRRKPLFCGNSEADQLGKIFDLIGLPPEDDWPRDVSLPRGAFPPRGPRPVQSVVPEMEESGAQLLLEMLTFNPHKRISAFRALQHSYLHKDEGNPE
# Sequence of Cyclin-dependent kinase 4/cyclin D1 (P24385 whole entry, further chain): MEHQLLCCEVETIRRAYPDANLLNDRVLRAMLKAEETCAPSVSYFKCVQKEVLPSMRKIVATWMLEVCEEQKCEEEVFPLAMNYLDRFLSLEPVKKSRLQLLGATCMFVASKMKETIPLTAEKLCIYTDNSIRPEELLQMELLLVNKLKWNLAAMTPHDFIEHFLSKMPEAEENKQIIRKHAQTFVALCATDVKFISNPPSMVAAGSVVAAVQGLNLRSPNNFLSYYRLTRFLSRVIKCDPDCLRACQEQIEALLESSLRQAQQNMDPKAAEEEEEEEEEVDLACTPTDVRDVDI
# [6] = molecular target: T1, Glycogen synthase kinase-3 beta; assay: Inhibition of human recombinant GSK3-beta at 1 uM by ELISA
# Method in brief: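 Recombinant human GSK3β (500 ng) with human tau-441 (1 μg) as substrate, in a 20 μL reaction with 10× kinase buffer stock (200 mM Tris-HCl pH 7.4, 100 mM MgCl2, 5 mM DTT) and ATP added from a 100 μM stock. Incubated 30 °C for 45 min. Phospho-tau pS396 measured by immunoassay at A450. Controls were DMSO and no-ATP.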
# Target sequence in this assay (P49841 whole entry, looked up): as the sequence (P49841 whole entry) above
SMILES,Activity [6],also measured
COc1cc2c(C)cc3c(c2cc1OC)C(=O)NC3=O,Active,IC50 [1]: 270 nM; Ki [2]: 259 nM; Activity [3]: Active; IC50 [4]: 787 nM; IC50 [5]: 16000 nM
Cn1cc(C2=C(c3ccc(Cl)cc3Cl)C(=O)NC2=O)c2ccccc21 [SB-216763],Active,Activity [3]: Not Active; IC50 [4]: 269 nM; IC50 [5]: 32000 nM
CCc1cc2c(c3cc(OC)c(OC)cc13)C(=O)NC2=O,Active,IC50 [1]: 92 nM; Activity [3]: Not Active; IC50 [5]: 19000 nM
CCc1cc2c(C(=O)OC)cccc2c2c1C(=O)NC2=O,Active,
COC(=O)c1ccc2c3c(c(C(C)C)cc2c1)C(=O)NC3=O,Active,
Cc1cc2ccc(Cl)cc2c2c1C(=O)NC2=O,Active,
CCc1cc2ccc(C(=O)OC)cc2c2c1C(=O)NC2=O,Active,
CCc1c(C)c2c(c3cc(C(=O)OC)ccc13)C(=O)NC2=O,Active,
COC(=O)c1ccc2c3c(c(CC(C)C)cc2c1)C(=O)NC3=O,Active,
COC(=O)c1ccc2c3c(c(CC(C)OCc4ccccc4)cc2c1)C(=O)NC3=O (stereo not drawn),Active,
COC(=O)c1cccc2c3c(c(CC(C)C)cc12)C(=O)NC3=O,Active,IC50 [1]: 486 nM; IC50 [5]: 6000 nM
COC(=O)c1cccc2c3c(c(C(C)C)cc12)C(=O)NC3=O,Active,
COC(=O)c1ccc2c3c(c(CCO)cc2c1)C(=O)NC3=O,Active,
CCc1cc2cc(C(=O)OC)ccc2c2c1C(=O)NC2=O,Active,
COc1ccc2cc(C)c3c(c2c1)C(=O)NC3=O,Active,
COC(=O)c1ccc2c3c(c(CC(C)O)cc2c1)C(=O)NC3=O (stereo not drawn),Active,
COC(=O)c1cccc2c3c(c(C)cc12)C(=O)NC3=O,Active,
COC(=O)c1ccc2cc(C)c3c(c2c1)C(=O)NC3=O,Active,
COC(=O)c1cccc2c3c(c(C)c(C)c12)C(=O)NC3=O,Active,
COC(=O)c1ccc2c3c(c(C)c(C)c2c1)C(=O)NC3=O,Active,
Cc1cc2ccccc2c2c1C(=O)NC2=O,Active,
CCCc1cc2c(C(=O)OC)cccc2c2c1C(=O)NC2=O,Active,
COC(=O)c1ccc2c3c(c(CCOCc4ccccc4)cc2c1)C(=O)NC3=O,Active,
COC(=O)c1ccc2cc(C(C)C)c3c(c2c1)C(=O)NC3=O,Active,
COC(=O)c1ccc2cc(CC(C)C)c3c(c2c1)C(=O)NC3=O,Active,
